System: Fibroblast
Test: Multiplex assay against human fibroblast
Type: toxicity, cell-based
How it was run: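 Compound was added to live cells that had been stained at seeding with Hoechst33342, BioTracker Green Microtubule Cytoskeleton Dye, MitoTracker Red and Annexin V Alexa Fluor 680, and imaging followed on a CQ1 microscope at 37°C and 5% CO2. CellPathfinder machine-learning gating divided cells into Hoechst high-intensity objects or normal cells, normal cells into healthy, pyknosed or fragmented nuclei, and pyknosed cells into mitotic or apoptotic. Tubulin, mitochondrial-mass and membrane-permeability phenotypes are per cents of healthy-nucleus cells.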

[1] = 12 h, 1 µM, compound concentration 1 uM, replicate 1
[2] = 12 h, 1 µM, compound concentration 1 uM, replicate 2
[3] = 12 h, 10 µM, compound concentration 10 uM, replicate 1
[4] = 12 h, 10 µM, compound concentration 10 uM, replicate 2
[5] = 24 h, 1 µM, compound concentration 1 uM, replicate 1
[6] = 24 h, 1 µM, compound concentration 1 uM, replicate 2
[7] = 24 h, 10 µM, compound concentration 10 uM, replicate 1
[8] = 24 h, 10 µM, compound concentration 10 uM, replicate 2
[9] = 48 h, 1 µM, compound concentration 1 uM, replicate 1
[10] = 48 h, 1 µM, compound concentration 1 uM, replicate 2
[11] = 48 h, 10 µM, compound concentration 10 uM, replicate 1
[12] = 48 h, 10 µM, compound concentration 10 uM, replicate 2

CN(C)C(=O)Cn1cc(-c2ccc(-c3cncc4ccccc34)cc2)cn1
Population Apoptotic (%) [1]: 47% | Population Fragmented Nuclei (%) [1]: 10% | Population Healthy Nuclei (%) [1]: 72% | Population Hoechst High Intensity Objects (%) [1]: 0% | Population Membrane Permeable-Phenotype (%) [1]: 0% | Population Mitochondria Different-Phenotype (%) [1]: 5% | Population Mitotic Cells (%) [1]: 52% | Population Normal (%) [1]: 100% | Population Pyknosed Nuclei (%) [1]: 16% | Population Tubulin-Different-Phenotype (%) [1]: 31% | Total Cell Count [1]: 139 | Population Apoptotic (%) [2]: 32% | Population Fragmented Nuclei (%) [2]: 33% | Population Healthy Nuclei (%) [2]: 46% | Population Hoechst High Intensity Objects (%) [2]: 5% | Population Membrane Permeable-Phenotype (%) [2]: 5% | Population Mitochondria Different-Phenotype (%) [2]: 2% | Population Mitotic Cells (%) [2]: 67% | Population Normal (%) [2]: 94% | Population Pyknosed Nuclei (%) [2]: 20% | Population Tubulin-Different-Phenotype (%) [2]: 54% | Total Cell Count [2]: 161 | Population Apoptotic (%) [3]: 33% | Population Fragmented Nuclei (%) [3]: 13% | Population Healthy Nuclei (%) [3]: 69% | Population Hoechst High Intensity Objects (%) [3]: 4% | Population Membrane Permeable-Phenotype (%) [3]: 1% | Population Mitochondria Different-Phenotype (%) [3]: 12% | Population Mitotic Cells (%) [3]: 66% | Population Normal (%) [3]: 95% | Population Pyknosed Nuclei (%) [3]: 16% | Population Tubulin-Different-Phenotype (%) [3]: 52% | Total Cell Count [3]: 113 | Population Fragmented Nuclei (%) [4]: 40% | Population Healthy Nuclei (%) [4]: 42% | Population Hoechst High Intensity Objects (%) [4]: 9% | Population Membrane Permeable-Phenotype (%) [4]: 18% | Population Mitochondria Different-Phenotype (%) [4]: 5% | Population Normal (%) [4]: 90% | Population Tubulin-Different-Phenotype (%) [4]: 81% | Total Cell Count [4]: 98 | Population Apoptotic (%) [5]: 47% | Population Fragmented Nuclei (%) [5]: 12% | Population Healthy Nuclei (%) [5]: 73% | Population Hoechst High Intensity Objects (%) [5]: 5% | Population Membrane Permeable-Phenotype (%) [5]: 0% | Population Mitochondria Different-Phenotype (%) [5]: 3% | Population Mitotic Cells (%) [5]: 52% | Population Normal (%) [5]: 94% | Population Pyknosed Nuclei (%) [5]: 14% | Population Tubulin-Different-Phenotype (%) [5]: 37% | Total Cell Count [5]: 137 | Population Apoptotic (%) [6]: 48% | Population Fragmented Nuclei (%) [6]: 40% | Population Healthy Nuclei (%) [6]: 38% | Population Membrane Permeable-Phenotype (%) [6]: 7% | Population Mitochondria Different-Phenotype (%) [6]: 5% | Population Mitotic Cells (%) [6]: 51% | Population Pyknosed Nuclei (%) [6]: 20% | Population Tubulin-Different-Phenotype (%) [6]: 61% | Total Cell Count [6]: 156 | Population Apoptotic (%) [7]: 50% | Population Fragmented Nuclei (%) [7]: 20% | Population Healthy Nuclei (%) [7]: 62% | Population Hoechst High Intensity Objects (%) [7]: 8% | Population Membrane Permeable-Phenotype (%) [7]: 0% | Population Mitochondria Different-Phenotype (%) [7]: 12% | Population Mitotic Cells (%) [7]: 50% | Population Normal (%) [7]: 91% | Population Pyknosed Nuclei (%) [7]: 17% | Population Tubulin-Different-Phenotype (%) [7]: 59% | Total Cell Count [7]: 113 | Population Apoptotic (%) [8]: 41% | Population Fragmented Nuclei (%) [8]: 41% | Population Healthy Nuclei (%) [8]: 43% | Population Hoechst High Intensity Objects (%) [8]: 5% | Population Membrane Permeable-Phenotype (%) [8]: 11% | Population Mitochondria Different-Phenotype (%) [8]: 8% | Population Mitotic Cells (%) [8]: 58% | Population Normal (%) [8]: 94% | Population Pyknosed Nuclei (%) [8]: 15% | Population Tubulin-Different-Phenotype (%) [8]: 85% | Total Cell Count [8]: 85 | Population Apoptotic (%) [9]: 76% | Population Fragmented Nuclei (%) [9]: 21% | Population Healthy Nuclei (%) [9]: 65% | Population Hoechst High Intensity Objects (%) [9]: 6% | Population Membrane Permeable-Phenotype (%) [9]: 3% | Population Mitochondria Different-Phenotype (%) [9]: 8% | Population Mitotic Cells (%) [9]: 23% | Population Normal (%) [9]: 93% | Population Pyknosed Nuclei (%) [9]: 12% | Population Tubulin-Different-Phenotype (%) [9]: 57% | Total Cell Count [9]: 144 | Population Apoptotic (%) [10]: 44% | Population Fragmented Nuclei (%) [10]: 36% | Population Healthy Nuclei (%) [10]: 40% | Population Hoechst High Intensity Objects (%) [10]: 7% | Population Membrane Permeable-Phenotype (%) [10]: 5% | Population Mitochondria Different-Phenotype (%) [10]: 7% | Population Mitotic Cells (%) [10]: 55% | Population Normal (%) [10]: 92% | Population Pyknosed Nuclei (%) [10]: 22% | Population Tubulin-Different-Phenotype (%) [10]: 77% | Total Cell Count [10]: 141 | Population Apoptotic (%) [11]: 72% | Population Fragmented Nuclei (%) [11]: 24% | Population Healthy Nuclei (%) [11]: 54% | Population Hoechst High Intensity Objects (%) [11]: 9% | Population Membrane Permeable-Phenotype (%) [11]: 0% | Population Mitochondria Different-Phenotype (%) [11]: 20% | Population Mitotic Cells (%) [11]: 27% | Population Normal (%) [11]: 90% | Population Pyknosed Nuclei (%) [11]: 20% | Population Tubulin-Different-Phenotype (%) [11]: 55% | Total Cell Count [11]: 117 | Population Apoptotic (%) [12]: 12% | Population Fragmented Nuclei (%) [12]: 47% | Population Healthy Nuclei (%) [12]: 44% | Population Hoechst High Intensity Objects (%) [12]: 0% | Population Membrane Permeable-Phenotype (%) [12]: 8% | Population Mitochondria Different-Phenotype (%) [12]: 13% | Population Mitotic Cells (%) [12]: 87% | Population Normal (%) [12]: 99% | Population Pyknosed Nuclei (%) [12]: 7% | Population Tubulin-Different-Phenotype (%) [12]: 73% | Total Cell Count [12]: 102
